# *1 amine or outer side, *2 acyl side, *3 side chain or, on linkers, in order; H or OH if unused. Where a SMILES comes first, the peptide text is derived from it. [ ]: non-standard residue; d: D form. X1 = O=C([C@H]1CCC[C@@H]1N[*:1])[*:2]; X2 = O=C([C@H]1CNC[C@@H]1N[*:1])[*:2]; β3hR = N=C(N)NCCC[C@H](N)CC(=O)O; β3hT = C[C@@H](O)[C@H](N)CC(=O)O; β3hE = N[C@@H](CCC(=O)O)CC(=O)O
# Assays:
# designed protein gp41-5 = assay: competition fluorescence polarization; parameters: species or system HIV; conditions: read-out: Ki for binding to gp41-5; competition FP assay
# In short: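 Competition fluorescence polarization binding of test compound to a designed gp41-5 construct made of three NHR segments and two CHR segments joined by flexible loops. Ki reported.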
# [1] = target: gp41-derived NHR peptide N36 (Human immunodeficiency virus type 1 group M subtype B, UniProt P04578); format: physicochemical, HIV; conditions: variable-temperature CD; co-assembly with NHR peptide N36
# gp41-derived NHR peptide N36, sequence (P04578 546-581 limits assumed): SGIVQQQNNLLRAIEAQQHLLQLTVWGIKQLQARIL
# proteinase K [2] = assay: in vitro; format: in vitro ADME; conditions: isolated enzyme proteinase k
# HIV-1 DJ258 = format: cell-based
# HIV-1 JRFL = format: cell-based
# HIV-1 UG270 = format: cell-based
# HIV-1 CC 7/86 = format: cell-based
# proteinase K [3] = target: proteinase K (Parengyodontium album, UniProt P06873); conditions: in vitro, ref 3a; cited from earlier work
# proteinase K (Parengyodontium album, UniProt P06873), sequence (P06873 106-384): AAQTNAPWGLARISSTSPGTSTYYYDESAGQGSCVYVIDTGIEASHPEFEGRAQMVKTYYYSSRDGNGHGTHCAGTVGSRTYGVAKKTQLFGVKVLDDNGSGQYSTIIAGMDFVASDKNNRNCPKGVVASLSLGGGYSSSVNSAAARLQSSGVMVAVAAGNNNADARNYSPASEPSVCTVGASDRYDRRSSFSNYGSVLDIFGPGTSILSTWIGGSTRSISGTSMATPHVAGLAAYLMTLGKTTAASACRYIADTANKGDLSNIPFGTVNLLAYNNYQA
Compound,Ki (designed protein gp41-5),apparent Tm of helix-bundle with N36 [1],half-life (proteinase K [2]),IC50 (HIV-1 DJ258),IC50 (HIV-1 JRFL),IC50 (HIV-1 UG270),IC50 (HIV-1 CC 7/86),resistance to degradation by proteinase K relative to α-peptide T-2635 (proteinase K [3])
Ac-RTWEEWDRAIAEYARRIEELIRAAQEQQRKNEEALREL-NH2 (N-terminus and C-terminus assumed) [3α],< 0.2 nM,91 °C,,,,,,
CC[C@H](C)[C@H](NC(=O)[C@H](C)NC(=O)C[C@H](CCCNC(=N)N)NC(=O)[C@H](CC(=O)O)NC(=O)[C@H](Cc1c[nH]c2ccccc12)NC(=O)C[C@H](C)NC(=O)[C@H](CCC(=O)O)NC(=O)[C@H](Cc1c[nH]c2ccccc12)NC(=O)[C@@H](NC(=O)C[C@@H](NC(C)=O)[C@@H](C)O)[C@@H](C)O)C(=O)N[C@@H](C)C(=O)N[C@@H](CCC(=O)O)CC(=O)N[C@@H](Cc1ccc(O)cc1)C(=O)N[C@@H](C)C(=O)N[C@@H](C)CC(=O)N[C@@H](CCCNC(=N)N)C(=O)N[C@H](C(=O)N[C@@H](CCC(=O)O)C(=O)N[C@@H](C)CC(=O)N[C@@H](CC(C)C)C(=O)N[C@H](C(=O)N[C@@H](CCCNC(=N)N)CC(=O)N[C@@H](C)C(=O)N[C@@H](C)C(=O)N[C@@H](CCC(N)=O)C(=O)N[C@@H](CCC(=O)O)CC(=O)N[C@@H](CCC(N)=O)C(=O)N[C@@H](CCC(N)=O)C(=O)N[C@@H](CCC(=O)O)CC(=O)N[C@@H](CCCCN)C(=O)N[C@@H](CC(N)=O)C(=O)N[C@@H](CCC(=O)O)C(=O)N[C@@H](C)CC(=O)N[C@@H](C)C(=O)N[C@@H](CC(C)C)C(=O)N[C@@H](CCCNC(=N)N)CC(=O)N[C@@H](CCC(=O)O)C(=O)N[C@@H](CC(C)C)C(N)=O)[C@@H](C)CC)[C@@H](C)CC [1α/β],3800 nM,,4 min,,,,,
CC[C@H](C)[C@H](NC(=O)[C@H](C)NC(=O)C[C@H](CCCNC(=N)N)NC(=O)[C@H](CC(=O)O)NC(=O)[C@H](Cc1c[nH]c2ccccc12)NC(=O)C[C@H](CCC(=O)O)NC(=O)[C@H](CCC(=O)O)NC(=O)[C@H](Cc1c[nH]c2ccccc12)NC(=O)[C@@H](NC(=O)C[C@H](CCCNC(=N)N)NC(C)=O)[C@@H](C)O)C(=O)N[C@@H](C)C(=O)N[C@@H](CCC(=O)O)CC(=O)N[C@@H](Cc1ccc(O)cc1)C(=O)N[C@@H](C)C(=O)N[C@@H](CCCNC(=N)N)CC(=O)N[C@@H](CCCNC(=N)N)C(=O)N[C@H](C(=O)N[C@@H](CCC(=O)O)C(=O)N[C@@H](CCC(=O)O)CC(=O)N[C@@H](CC(C)C)C(=O)N[C@H](C(=O)N[C@@H](CCCNC(=N)N)CC(=O)N[C@@H](C)C(=O)N[C@@H](C)C(=O)N[C@@H](CCC(N)=O)C(=O)N[C@@H](CCC(=O)O)CC(=O)N[C@@H](CCC(N)=O)C(=O)N[C@@H](CCC(N)=O)C(=O)N[C@@H](CCCNC(=N)N)CC(=O)N[C@@H](CCCCN)C(=O)N[C@@H](CC(N)=O)C(=O)N[C@@H](CCC(=O)O)C(=O)N[C@@H](CCC(=O)O)CC(=O)N[C@@H](C)C(=O)N[C@@H](CC(C)C)C(=O)N[C@@H](CCCNC(=N)N)CC(=O)N[C@@H](CCC(=O)O)C(=O)N[C@@H](CC(C)C)C(N)=O)[C@@H](C)CC)[C@@H](C)CC [4α/β] (Ac-[β3hR]TWE[β3hE]WD[β3hR]AIA[β3hE]YA[β3hR]RIE[β3hE]LI[β3hR]AAQ[β3hE]QQ[β3hR]KNE[β3hE]AL[β3hR]EL-NH2; N-terminus and C-terminus assumed),11 nM,,3.5 min,78 nM,153 nM,56 nM,49 nM,
CC[C@H](C)[C@H](NC(=O)[C@H](C)NC(=O)[C@H]1CNC[C@@H]1NC(=O)[C@H](CC(=O)O)NC(=O)[C@H](Cc1c[nH]c2ccccc12)NC(=O)[C@H]1CCC[C@@H]1NC(=O)[C@H](CCC(=O)O)NC(=O)[C@H](Cc1c[nH]c2ccccc12)NC(=O)[C@@H](NC(=O)C[C@@H](NC(C)=O)[C@@H](C)O)[C@@H](C)O)C(=O)N[C@@H](C)C(=O)N[C@@H](CCC(=O)O)CC(=O)N[C@@H](Cc1ccc(O)cc1)C(=O)N[C@@H](C)C(=O)N[C@H]1CCC[C@@H]1C(=O)N[C@@H](CCCNC(=N)N)C(=O)N[C@H](C(=O)N[C@@H](CCC(=O)O)C(=O)N[C@H]1CCC[C@@H]1C(=O)N[C@@H](CC(C)C)C(=O)N[C@H](C(=O)N[C@H]1CNC[C@@H]1C(=O)N[C@@H](C)C(=O)N[C@@H](C)C(=O)N[C@@H](CCC(N)=O)C(=O)N[C@@H](CCC(=O)O)CC(=O)N[C@@H](CCC(N)=O)C(=O)N[C@@H](CCC(N)=O)C(=O)N[C@@H](CCC(=O)O)CC(=O)N[C@@H](CCCCN)C(=O)N[C@@H](CC(N)=O)C(=O)N[C@@H](CCC(=O)O)C(=O)N[C@H]1CCC[C@@H]1C(=O)N[C@@H](C)C(=O)N[C@@H](CC(C)C)C(=O)N[C@H]1CNC[C@@H]1C(=O)N[C@@H](CCC(=O)O)C(=O)N[C@@H](CC(C)C)C(N)=O)[C@@H](C)CC)[C@@H](C)CC [2α/β] (Ac-[β3hT]TWE[X1]WD[X2]AIA[β3hE]YA[X1]RIE[X1]LI[X2]AAQ[β3hE]QQ[β3hE]KNE[X1]AL[X2]EL-NH2; N-terminus and C-terminus assumed),,,,42 nM,131 nM,39 nM,47 nM,~ 300 fold
Enfuvirtide,,,,200 nM,180 nM,110 nM,140 nM,

# From PMC3377471 (Journal of the American Chemical Society, 2012)
